Data reported in PubChem BioAssay.
Calls of active or inactive are those of the source.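 How the source made its calls, unless noted: active means compounds giving at least 50% inhibition in the cell-based MKP-3 phosphatase rescue imaging test; inactive means the rest.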

Columns and labels:
[1] = inhibitors of TNFa-induced NFkB p65 translocation, primary screen, imaging, HUVEC, MLSMR starter and 10KST1 sets (AID 438;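 active means inhibition above 20% together with a positive visual image hit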;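 further: compound added about 3h40 before a 20 min TNFalpha stimulation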;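 on inhibition: signal is the nuclear over cytoplasmic p65 intensity ratio per well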); conditions: HUVEC TNFa-induced p65 nuclear translocation; cell count: measured here: nuclei count (cytotoxicity indicator), at 2.08 µM; inhibition: at 2 µM, stronger effect = higher value, 0% TNFa-plus-vehicle, 100% no-TNFa wells
[2] = endothelial E-selectin expression blockers – imaging, HUVEC, immunofluorescence, MLSMR starter and 10KST1 sets, primary screen (AID 487;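 active means visually confirmed hit in the image check and inhibition above 20%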;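 on inhibition: signal is fraction of cell area covered by stained E-selectin grains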;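 on nuclei count: 100% = median nuclei count of all wells on the same plate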); conditions: HUVEC TNFalpha-induced E-selectin immunofluorescence imaging, at 2 µM; inhibition: stronger effect = higher value; nuclei count: measured here: cell number, toxicity
[3] = Primary imaging screen for DUSP6 inhibitors that restore phospho-Erk in transfected HeLa cells, chemical complementation (AID 609); conditions: HeLa MKP-3 transfected, phospho-Erk imaging KS statistic, at 10 µM, cells stimulated with TPA for 15 min;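 on inhibition: phospho-Erk level distribution per well compared with pooled transfected vehicle control wells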
[4] = target: Dual specificity protein phosphatase 6 (Homo sapiens) (UniProt Q16828); assay: as above; conditions: HeLa MKP-3 transfected, phospho-Erk imaging KS statistic; at 10 µM; stronger effect = higher value; cells stimulated with TPA for 15 min
Dual specificity protein phosphatase 6 (Homo sapiens), sequence (Q16828 whole entry, looked up): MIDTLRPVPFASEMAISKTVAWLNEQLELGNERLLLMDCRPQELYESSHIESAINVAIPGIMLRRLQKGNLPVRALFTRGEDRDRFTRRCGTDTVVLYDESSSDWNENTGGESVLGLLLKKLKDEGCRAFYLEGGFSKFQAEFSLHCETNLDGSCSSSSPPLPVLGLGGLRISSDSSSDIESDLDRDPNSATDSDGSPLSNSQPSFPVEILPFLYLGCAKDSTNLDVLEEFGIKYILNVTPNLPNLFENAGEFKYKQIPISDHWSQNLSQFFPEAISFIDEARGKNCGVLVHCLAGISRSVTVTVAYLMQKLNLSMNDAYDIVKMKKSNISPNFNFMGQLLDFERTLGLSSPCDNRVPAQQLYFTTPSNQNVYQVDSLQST

[5] = target: Voltage-gated potassium channel subunit beta-2 (Rattus norvegicus) (UniProt P62483); assay: inhibitors of rat Kvbeta2 reductase activity – biochemical, NADPH fluorescence, primary screen (AID 622;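 active means fluorescence slope higher than the sample average by over 3 SD, cut at about -0.22 in these data, passing the limit was not always enough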;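 further: slope of raw intensity against log time taken from 70 to 1610 s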); conditions: recombinant KvBeta, 4-cyanobenzaldehyde reduction, at 10 µM, stronger effect = higher value
Voltage-gated potassium channel subunit beta-2 (Rattus norvegicus), sequence (P62483 whole entry, looked up): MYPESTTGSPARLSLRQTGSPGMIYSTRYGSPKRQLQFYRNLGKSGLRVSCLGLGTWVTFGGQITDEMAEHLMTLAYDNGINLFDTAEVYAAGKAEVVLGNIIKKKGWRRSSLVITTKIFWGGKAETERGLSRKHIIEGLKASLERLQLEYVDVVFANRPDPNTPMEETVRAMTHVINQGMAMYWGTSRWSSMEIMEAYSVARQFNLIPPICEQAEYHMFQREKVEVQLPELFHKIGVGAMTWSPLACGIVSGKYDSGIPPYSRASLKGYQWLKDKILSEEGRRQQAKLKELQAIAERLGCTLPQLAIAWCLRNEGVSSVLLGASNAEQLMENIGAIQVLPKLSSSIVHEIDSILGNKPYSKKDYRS

[6] = target: Voltage-gated potassium channel subunit beta-2 (Rattus norvegicus) (UniProt P62483); assay: enhancers of rat Kvbeta2 NADPH turnover – biochemical, NADPH fluorescence, primary screen (AID 623;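 active means NADPH fluorescence slope more negative than the mean of all samples by about 3 SD, 99.7% confidence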;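 further: fluorescence intensity change per second fitted from 20 to 320 s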); conditions: Recombinant KvBeta, NADPH fluorescence decrease slope, 10 min; at 10 µM; stronger effect = lower value
[7] = target: Alpha-2C adrenergic receptor (Homo sapiens) (UniProt P18825); assay: compounds altering alpha2C-coupled GIRK flux – cell-based, HEK293 alpha2C/GIRK1/2, thallium flux, primary screen (AID 624;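 active means fluorescence slope after compound addition differing from the mean of all screened samples at 99.7% confidence, in either direction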;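 further: slope of fluorescence ratio to pre-addition baseline per second over 15 to 24 s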); conditions: thallium flux BTC fluorescence, at 10 µM, actives lie on both sides
Alpha-2C adrenergic receptor (Homo sapiens), sequence (P18825 whole entry, looked up): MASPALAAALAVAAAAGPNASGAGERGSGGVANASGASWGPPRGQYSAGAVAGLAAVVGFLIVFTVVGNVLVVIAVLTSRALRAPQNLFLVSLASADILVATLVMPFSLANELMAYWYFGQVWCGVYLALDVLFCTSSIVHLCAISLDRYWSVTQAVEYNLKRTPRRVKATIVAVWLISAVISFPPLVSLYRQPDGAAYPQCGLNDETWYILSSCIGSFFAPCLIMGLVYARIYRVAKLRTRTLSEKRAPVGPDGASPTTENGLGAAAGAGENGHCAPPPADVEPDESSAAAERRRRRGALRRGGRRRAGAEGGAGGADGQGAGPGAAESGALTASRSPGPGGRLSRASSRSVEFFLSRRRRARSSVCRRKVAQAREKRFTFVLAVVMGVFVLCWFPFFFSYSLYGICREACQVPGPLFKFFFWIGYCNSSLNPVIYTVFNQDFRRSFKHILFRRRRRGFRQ

[8] = inhibitors of larval lipid processing in zebrafish, primary screen, whole organism, PED6 fluorescence, gall bladder and intestine (AID 686;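 active means a full or partial loss of lipid-probe fluorescence in the fish gall bladder, intestine or both, judged by eye; inactive means no fluorescence loss, or compound toxic to the fish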;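 further: larvae 5 to 7 days old with five fish per well; signal comes from phospholipase A2 cleavage of quenched PED6 carried via bile; overnight exposure to compound and PED6 before scoring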); conditions: Zebrafish larvae PED6 lipid processing, fluorescence scoring; screened at 20 µM (by protocol)
Method in brief: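 Also added: quenched phospholipase substrate PED6, 100 nM final, ingested by larvae; System: zebrafish larvae, 5-7 d; Quantity: 5 larvae per well; Compound: 20 µM single dose; Schedule: overnight compound and PED6 incubation; Read-out: visual per-well fluorescence inhibition score; Measured by: By-eye fluorescence microscopy; Medium: E3.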

[9] = loss of swimming-algae plug formation – whole organism, Chlamydomonas reinhardtii, WT vs cilia-less mutant, absorbance, 96-well, primary screen (AID 463189;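 active means inhibition at or above 50% relative to wild type and mutant plate controls; inactive means inhibition below 50%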;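 further: 0% = wild type cc124 cells in DMSO and 100% = ciliumless bld1 mutant cells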); conditions: Chlamydomonas reinhardtii gravitaxis, OD600 absorbance, 2 days; at 10 µM; stronger effect = higher value
[10] = measured here: cell density z-score
[11] = measured here: nuclear c-Myc green intensity z-score
[12] = measured here: nuclear pErk red intensity z-score, stronger effect = higher value

Structure (SMILES)	cell count [1]	inhibition [1]	inhibition [2]	nuclei count [2]	z-score [3, 10]	z-score [3, 11]	z-score [3, 12]	inhibition [4]	fluorescence slope [5]	NADPH fluorescence slope [6]	slope [7]	outcome [8]	inhibition [9]
O/N=C(\c1ccc2c(c1)OCCO2)C1CCCCC1	483	-8.4% (inactive)	0.8% (inactive)	88.1%	-0.525	-0.257	1.15	-1.98% (inactive)	-0.497 (inactive)	-3.9e-05 (inactive)	0.00548 (inactive)	inactive	124% (active)
COc1ccc(CCNc2nc3c(c(=O)n(C)c(=O)n3C)n2C)cc1OC	604	-9.9% (inactive)	-63.1% (inactive)	146%	1.46	-0.0832	0.95	-4.27% (inactive)	-0.425 (inactive)	-6e-05 (inactive)	0.00693 (inactive)	inactive	-4.62% (inactive)
CCCCNC(=O)N(C)c1nncnc1C(=O)NC	491	-10.8% (inactive)	-190% (inactive)	191%	0.256	-0.788	0.32	-7.28% (inactive)	-0.37 (inactive)	-2.2e-05 (inactive)	0.00552 (inactive)	inactive	-1.96% (inactive)
CCCOc1ccc(N2C(=O)CC(N(CCC)C(=O)CCC(=O)O)C2=O)cc1 (stereo unspecified)	468	-11.6% (inactive)	-161% (inactive)	204%	-1.24	-0.331	-0.093	7.7% (inactive)	-0.384 (inactive)	-9.2e-06 (inactive)	0.00456 (inactive)	inactive; toxic	11.3% (inactive)
CCOC(=O)c1c(C)n(C)c2ccc(OC)c(NC(=O)CN3CCN(Cc4ccccc4)CC3)c12	291	0.8% (inactive)	-14% (inactive)	93.5%	-0.908	0.5	1.45	-6.59% (inactive)	-0.431 (inactive)	-0.000147 (inactive)	0.00677 (inactive)	inactive	-10.1% (inactive)
CC1(C)Cc2c(c(N3CCOCC3)nc3snc(N)c23)CO1	554	-1.3% (inactive)	-78.1% (inactive)	140%	0.144	-0.616	0.222	1.48% (inactive)	-0.281 (inactive)	-1.1e-05 (inactive)	0.00566 (inactive)	inactive	22.3% (inactive)
Clc1ccc2[nH]c3c(NCCN4CCOCC4)ncnc3c2c1	504	-25% (inactive)	-70% (inactive)	154%	-1.3	0.291	1.3	-2.47% (inactive)	-0.503 (inactive)	-3.9e-05 (inactive)	0.00429 (inactive)	inactive	2.54% (inactive)
COc1ccccc1N1C(=O)C2ON(c3ccccc3)C(c3ccc(N(C)C)cc3)C2C1=O (stereo unspecified)	575	-8.3% (inactive)	-66.7% (inactive)	170%	-2.24	0.301	1.93	-15% (inactive)	-0.503 (inactive)	-3e-05 (inactive)	0.00352 (inactive)	inactive	9.55% (inactive)
CCCSc1nc(C)c(CC(=O)OCC)c(=O)[nH]1	573	-10.2% (inactive)	-162% (inactive)	138%	-0.128	-1.19	1.09	1.98% (inactive)	-0.508 (inactive)	-6e-05 (inactive)	0.008 (inactive)	inactive	6.42% (inactive)
Cc1cc(C)n(C(=O)CNC(=O)CCc2ccccc2)n1	562	-0.6% (inactive)	62.6% (inactive)	151%	1.03	-0.553	-0.0899	-1.75% (inactive)	-0.411 (inactive)	-2.5e-05 (inactive)	0.00565 (inactive)	inactive	-9.43% (inactive)
COc1ccccc1-c1nnc2sc(C3CCCCC3)nn12	531	-12.5% (inactive)	-318% (inactive)	161%	-0.671	0.45	0.848	-0.674% (inactive)	-0.405 (inactive)	-0.000298 (inactive)	0.00423 (inactive)	active; no signal in intestine only	11.6% (inactive)
N#CC1=C(N)NC(SCc2ccc(F)cc2)=C(C#N)C12CCCCC2	614	-15.5% (inactive)	24.8% (inactive)	164%	-0.696	-0.0167	-0.195	6.04% (inactive)	-0.404 (inactive)	-4.7e-05 (inactive)	0.0043 (inactive)	inactive	-1.21% (inactive)
COc1ccc(Nc2cc(C)nc3ccccc23)cc1	467	-5.2% (inactive)	36% (inactive)	118%	0.29	0.934	-1.53	4.72% (inactive)	-0.429 (inactive)	-2.1e-05 (inactive)	0.00465 (inactive)	inactive	17.6% (inactive)
CCOc1nc(SCCOc2ccc(C)cc2)nc(N(C)C)n1	346	-10.2% (inactive)	-115% (inactive)	91.5%	2.72	-0.00429	-0.85	22.8% (inactive)	-0.474 (inactive)	3.1e-05 (inactive)	0.0074 (inactive)	inactive	30.3% (inactive)
COc1cccc(Cn2c(NCC(C)C)nc3c2c(=O)n(C)c(=O)n3C)c1	341	3.2% (inactive)	-77.7% (inactive)	127%	-0.509	0.441	1.11	-0.624% (inactive)	-0.385 (inactive)	4.1e-05 (inactive)	0.00489 (inactive)	inactive	-12.8% (inactive)
CCCCn1c2nc3ccccc3nc2c2c(=O)n(CC(C)C)cnc21	391	2.5% (inactive)	21.4% (inactive)	141%	0.699	0.544	-0.343	17.4% (inactive)	-0.436 (inactive)	-9.3e-05 (inactive)	0.00687 (inactive)	inactive	33.2% (inactive)
CN(C)c1ccc(-c2nn3c(-c4ccc(Cl)cc4)nnc3s2)cc1	615	-7.8% (inactive)	-183% (inactive)	147%	0.167	-0.869	-2.02	19.1% (inactive)	-0.409 (inactive)	-0.000319 (inactive)	0.00702 (inactive)	inactive	14.6% (inactive)
CCOC(=O)c1ccccc1OCc1cc(/C=N/n2cncn2)ccc1OC	430	-16.8% (inactive)	-87.5% (inactive)	169%	0.277	0.212	-0.384	-2.29% (inactive)	-0.358 (inactive)	1.8e-05 (inactive)	0.00447 (inactive)	inactive	-0.944% (inactive)
CCN(CC)CCNc1nc(-c2ccco2)c2c(c1C#N)CC(C)(C)OC2	580	-4.5% (inactive)	12.3% (inactive)	110%	0.832	0.195	0.416	9.82% (inactive)	-0.379 (inactive)	1.9e-06 (inactive)	0.00425 (inactive)	inactive	47.8% (inactive)
O=C(c1coc(=O)c(Br)c1)N1CCCc2ccccc21	384	-0.8% (inactive)	-39.7% (inactive)	134%	-0.336	-1.15	0.12	3.42% (inactive)	-0.437 (inactive)	-8e-05 (inactive)	0.00466 (inactive)	inactive	36.5% (inactive)
CSc1nnc2n(C3CCCCC3)c(=O)c3c4c(sc3n12)CCCC4	609	-10.6% (inactive)	-12.8% (inactive)	111%	-0.921	-0.992	-0.882	-2.07% (inactive)	-0.502 (inactive)	-0.000304 (inactive)	0.0054 (inactive)	inactive	-18.3% (inactive)
OCCN(CCO)c1ncnc2c1sc1nc(N3CCOCC3)c3c(c12)CCCC3	597	-26.4% (inactive)	-62.2% (inactive)	167%	0.421	-0.458	-0.129	7.73% (inactive)	-0.275 (inactive)	1.3e-05 (inactive)	0.00534 (inactive)	inactive	-3.05% (inactive)
c1ccc(-c2nnc3n2N=C(c2ccc4c(c2)OCO4)CS3)nc1	626	-5% (inactive)	-177% (inactive)	144%	0.439	0.912	0.545	-11.5% (inactive)	-0.406 (inactive)	-0.000131 (inactive)	0.00609 (inactive)	inactive	-7.21% (inactive)
COc1ccccc1C(=O)N1CCCC1(C#N)c1ccccc1 (stereo unspecified)	653	1.8% (inactive)	-44.9% (inactive)	121%	-0.569	-0.677	-0.674	-6.48% (inactive)	-0.475 (inactive)	-0.000294 (inactive)	0.00555 (inactive)	inactive	13% (inactive)
C=COC(=O)CSc1nc(-c2cccs2)ccc1C#N	659	-10.8% (inactive)	-26.9% (inactive)	152%	-1.42	1.7	0.138	-5.62% (inactive)	-0.385 (inactive)	-2.3e-06 (inactive)	0.0065 (inactive)	inactive	8.37% (inactive)
C=CCc1cccc(/C=N/c2ncn[nH]2)c1O	470	-9% (inactive)	-90.5% (inactive)	148%	-0.648	0.659	-0.784	11.9% (inactive)	-0.491 (inactive)	-0.000107 (inactive)	0.00453 (inactive)	inactive	-13.3% (inactive)
Nc1ccc2ncccc2c1N	537	-10% (inactive)	-47.1% (inactive)	103%	0.673	1.61	0.017	-9.66% (inactive)	-0.517 (inactive)	-2.1e-05 (inactive)	0.0034 (inactive)	inactive	-1.57% (inactive)
